# Measured values as given in ChEMBL document CHEMBL4428066, “Small Molecule Reversible Inhibitors of Bruton's Tyrosine Kinase (BTK): Structure-Activity Relationships Leading to the Identification of 7-(2-Hydroxypropan-2-yl)-4-[2-methyl-3-(4-oxo-3,4-dihydroquinazolin-3-yl)phenyl]-9H-carbazole-1-carboxamide (BMS-935177)” (J Med Chem, 2016).
# pIC50: −log10 of the molar value. The source made the active and inactive calls. The rule behind the calls is not given here.
# Experiments:
# [1] = Cmax in cynomolgus monkey plasma at 2 mg/kg, administered through oral gavage after 0.25 to 48 hrs by LC/MS/MS analysis; assay type: ADME, organism-based, Macaca fascicularis; design: dose 2 mg/kg, route oral
# [2] = system: Mus musculus; assay: Antiarthritic activity in DBA/1 mouse model of collagen-induced arthritis inflammation assessed reduction in disease severity at 10 mg/kg, po dosing daily starting on day of primary immunization; assay type: functional; design: scale not given: the % may be the effect or the level left
# [3] = system: Mus musculus; assay: Antiarthritic activity in DBA/1 mouse model of collagen-induced arthritis inflammation assessed as presence of smooth bone surface at 20 mg/kg, po dosed daily beginning on day of primary immunization by microcomputed tomography imaging analysis; assay type: functional, organism-based
# [4] = system: Mus musculus; assay: Antiarthritic activity in po dosed CIA DBA/1 mouse model assessed as reduction of disease severity after 21 days; assay type: functional, organism-based
# [5] = system: Salmonella typhimurium; assay: Mutagenic activity in Salmonella typhimurium by AMES test; assay type: toxicity, organism-based; settings: salmonella enterica subsp. enterica serovar typhimurium
# [6] = target: Tyrosine-protein kinase Lyn (Homo sapiens, UniProt P07948); assay: Inhibition of partial length human LYN expressed in bacterial system
# Sequence of Tyrosine-protein kinase Lyn (P07948 whole entry): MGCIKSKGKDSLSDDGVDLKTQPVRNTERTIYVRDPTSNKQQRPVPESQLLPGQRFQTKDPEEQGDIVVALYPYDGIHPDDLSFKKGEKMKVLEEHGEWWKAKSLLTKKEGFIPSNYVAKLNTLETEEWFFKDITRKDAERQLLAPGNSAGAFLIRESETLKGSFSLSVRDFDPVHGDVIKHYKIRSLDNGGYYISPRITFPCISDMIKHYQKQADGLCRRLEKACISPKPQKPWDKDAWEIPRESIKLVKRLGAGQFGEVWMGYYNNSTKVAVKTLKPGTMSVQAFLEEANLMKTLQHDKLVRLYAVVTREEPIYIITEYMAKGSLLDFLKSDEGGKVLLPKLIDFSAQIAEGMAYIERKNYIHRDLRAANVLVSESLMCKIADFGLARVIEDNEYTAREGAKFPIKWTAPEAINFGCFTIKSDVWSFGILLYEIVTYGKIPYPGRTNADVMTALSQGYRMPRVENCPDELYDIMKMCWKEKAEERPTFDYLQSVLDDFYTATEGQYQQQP
# [7] = Passive permeability from basolateral to apical side in human Caco2 cells; assay type: ADME, cell-based; settings: Caco-2, read-out: permeability
# [8] = system: Mus musculus; assay: Time required for plasma concentration to reach above in vitro BCR/IgM/IgG-stimulated CD69 expression mouse whole blood IC50 in DBA/1 mouse CIA model at 10 mg/kg administered daily through oral gavage starting on day of primary immunization; assay type: ADME, organism-based; settings: in vivo
# [9] = target: Cytochrome P450 2D6 (Homo sapiens, UniProt P10635); assay: Inhibition of human liver microsomes CYP2D6 after 30 mins in presence of NADPH; assay type: ADME
# Sequence of Cytochrome P450 2D6 (P10635 whole entry): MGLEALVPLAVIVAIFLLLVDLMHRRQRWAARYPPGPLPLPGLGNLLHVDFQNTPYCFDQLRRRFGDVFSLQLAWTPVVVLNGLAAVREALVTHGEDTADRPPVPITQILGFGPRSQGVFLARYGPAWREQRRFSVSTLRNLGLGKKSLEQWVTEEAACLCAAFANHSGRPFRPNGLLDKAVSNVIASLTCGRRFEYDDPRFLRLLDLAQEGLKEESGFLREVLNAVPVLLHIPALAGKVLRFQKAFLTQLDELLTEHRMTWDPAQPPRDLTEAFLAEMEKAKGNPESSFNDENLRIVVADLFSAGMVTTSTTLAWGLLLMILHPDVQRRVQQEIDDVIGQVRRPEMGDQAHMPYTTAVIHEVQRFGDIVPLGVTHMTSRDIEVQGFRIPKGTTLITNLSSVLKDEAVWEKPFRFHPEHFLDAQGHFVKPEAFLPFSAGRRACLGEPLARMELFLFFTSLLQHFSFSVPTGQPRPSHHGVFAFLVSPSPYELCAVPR
# [10] = Plasma clearance in Sprague-Dawley rat at 2 mg/kg, iv through bolus administration by LC/MS/MS analysis; assay type: ADME, organism-based
# [11] = AUC (0 to 24 hrs) in Balb/C mouse at 10 mg/kg, po; assay type: ADME, organism-based; design: time < 24 hr, dose 10 mg/kg, route oral; settings: in vivo
# Procedure, shortened: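 Male Balb/C mice dosed orally once at 10 mg/kg in PEG300/TPGS/ethanol (90/5/5 v/v/v).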
# [12] = Half life in Beagle dog plasma at 2 mg/kg, iv through bolus administration after 0.167 to 48 hrs by LC/MS/MS analysis; assay type: ADME, organism-based, Canis lupus familiaris
# [13] = system: Mus musculus; assay: Antiarthritic activity in Balb/C mouse model of anti-collagen antibody-induced arthritis assessed as reduction in paw clinical scores at 30 mg/kg, po dosed daily for 3 days followed by LPS challenge; assay type: functional, organism-based
# [14] = target: Tyrosine-protein kinase Blk (Homo sapiens, UniProt P51451); assay: Inhibition of BLK (unknown origin) expressed in bacterial system
# Sequence of Tyrosine-protein kinase Blk (P51451 whole entry): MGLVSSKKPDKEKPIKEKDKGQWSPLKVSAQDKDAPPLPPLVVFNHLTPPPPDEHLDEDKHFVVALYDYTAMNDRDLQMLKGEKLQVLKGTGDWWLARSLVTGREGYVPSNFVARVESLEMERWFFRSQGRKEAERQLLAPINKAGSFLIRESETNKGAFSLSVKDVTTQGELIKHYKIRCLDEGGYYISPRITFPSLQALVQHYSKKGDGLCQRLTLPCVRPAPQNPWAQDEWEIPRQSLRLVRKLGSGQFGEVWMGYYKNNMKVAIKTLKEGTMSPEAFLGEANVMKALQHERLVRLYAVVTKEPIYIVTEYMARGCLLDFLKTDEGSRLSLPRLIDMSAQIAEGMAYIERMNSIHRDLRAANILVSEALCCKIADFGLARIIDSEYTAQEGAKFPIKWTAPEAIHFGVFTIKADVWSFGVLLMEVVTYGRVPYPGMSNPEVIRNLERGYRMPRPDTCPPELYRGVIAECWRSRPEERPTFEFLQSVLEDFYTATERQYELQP
# [15] = Tmax in Beagle dog plasma at 2 mg/kg, administered through oral gavage after 0.25 to 48 hrs by LC/MS/MS analysis; assay type: ADME, organism-based, Canis lupus familiaris
# [16] = Permeability of the compound at pH 7.4 by PAMPA; assay type: ADME; settings: read-out: permeability
# [17] = Cmax in Beagle dog plasma at 2 mg/kg, administered through oral gavage after 0.25 to 48 hrs by LC/MS/MS analysis; assay type: ADME, organism-based, Canis lupus familiaris; design: dose 2 mg/kg, route oral
# [18] = Cmax in Sprague-Dawley rat plasma at 5 mg/kg, administered through oral gavage by LC/MS/MS analysis; assay type: ADME, organism-based; design: dose 5 mg/kg, route oral
# [19] = Oral bioavailability in mouse at 5 mg/kg after 0.25 to 24 hrs by LC/MS/MS analysis; assay type: ADME, organism-based; settings: in vivo
# [20] = Oral bioavailability in Sprague-Dawley rat at 5 mg/kg by LC/MS/MS analysis; assay type: ADME, organism-based; settings: in vivo
# [21] = AUC in cynomolgus monkey plasma at 2 mg/kg, administered through oral gavage after 0.25 to 48 hrs by LC/MS/MS analysis; assay type: ADME, organism-based, Macaca fascicularis; design: time upper 48 hr, dose 2 mg/kg, time lower 0.25 hr, route oral
# [22] = system: Mus musculus; assay: Antiarthritic activity in DBA/1 mouse model of collagen-induced arthritis inflammation assessed as protection against fusion of small bones dosed daily and orally beginning on day of primary immunization by microcomputed tomography imaging analysis; assay type: functional, organism-based
# [23] = Plasma clearance in cynomolgus monkey at 2 mg/kg, iv through bolus administration after 0.167 to 48 hrs by LC/MS/MS analysis; assay type: ADME, organism-based, Macaca fascicularis
# [24] = Volume of distribution in steady state in mouse at 2 mg/kg, iv through bolus administration after 0.05 to 24 hrs by LC/MS/MS analysis; assay type: ADME, organism-based; settings: in vivo, read-out: Vdss
# [25] = Solubility of the compound in fasted state simulated intestinal fluid; assay type: physicochemical
# [26] = Plasma clearance in mouse at 2 mg/kg, iv through bolus administration after 0.05 to 24 hrs by LC/MS/MS analysis; assay type: ADME, organism-based
# [27] = target: Tyrosine-protein kinase Tec (Homo sapiens, UniProt P42680); assay: Inhibition of partial length human TEC expressed in bacterial system
# Sequence of Tyrosine-protein kinase Tec (P42680 whole entry): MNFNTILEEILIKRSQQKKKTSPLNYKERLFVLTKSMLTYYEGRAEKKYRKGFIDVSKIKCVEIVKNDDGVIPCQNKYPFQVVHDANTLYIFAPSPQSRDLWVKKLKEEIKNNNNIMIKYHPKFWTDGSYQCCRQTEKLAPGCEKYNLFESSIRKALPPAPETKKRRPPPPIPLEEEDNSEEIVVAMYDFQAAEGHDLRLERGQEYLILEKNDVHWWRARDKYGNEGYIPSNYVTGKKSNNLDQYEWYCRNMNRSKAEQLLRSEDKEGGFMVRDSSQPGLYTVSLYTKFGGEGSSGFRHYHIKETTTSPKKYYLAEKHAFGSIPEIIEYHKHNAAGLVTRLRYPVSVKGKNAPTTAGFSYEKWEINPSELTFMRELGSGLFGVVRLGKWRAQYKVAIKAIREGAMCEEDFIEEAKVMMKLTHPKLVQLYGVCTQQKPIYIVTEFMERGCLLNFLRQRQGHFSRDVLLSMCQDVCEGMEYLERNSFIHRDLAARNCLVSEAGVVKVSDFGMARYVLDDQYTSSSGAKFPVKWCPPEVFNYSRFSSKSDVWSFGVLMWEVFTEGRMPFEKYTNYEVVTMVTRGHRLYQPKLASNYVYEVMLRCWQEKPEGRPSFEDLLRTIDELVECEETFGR
# [28] = system: Mus musculus; assay: Antiarthritic activity in DBA/1 mouse model of collagen-induced arthritis inflammation assessed reduction in incidence of clinically evident disease dosed daily and orally beginning on day of primary immunization; assay type: functional, organism-based
# [29] = target: Proto-oncogene tyrosine-protein kinase receptor Ret (Homo sapiens, UniProt P07949); assay: Inhibition of partial length human RET expressed in bacterial system
# Sequence of Proto-oncogene tyrosine-protein kinase receptor Ret (P07949 whole entry): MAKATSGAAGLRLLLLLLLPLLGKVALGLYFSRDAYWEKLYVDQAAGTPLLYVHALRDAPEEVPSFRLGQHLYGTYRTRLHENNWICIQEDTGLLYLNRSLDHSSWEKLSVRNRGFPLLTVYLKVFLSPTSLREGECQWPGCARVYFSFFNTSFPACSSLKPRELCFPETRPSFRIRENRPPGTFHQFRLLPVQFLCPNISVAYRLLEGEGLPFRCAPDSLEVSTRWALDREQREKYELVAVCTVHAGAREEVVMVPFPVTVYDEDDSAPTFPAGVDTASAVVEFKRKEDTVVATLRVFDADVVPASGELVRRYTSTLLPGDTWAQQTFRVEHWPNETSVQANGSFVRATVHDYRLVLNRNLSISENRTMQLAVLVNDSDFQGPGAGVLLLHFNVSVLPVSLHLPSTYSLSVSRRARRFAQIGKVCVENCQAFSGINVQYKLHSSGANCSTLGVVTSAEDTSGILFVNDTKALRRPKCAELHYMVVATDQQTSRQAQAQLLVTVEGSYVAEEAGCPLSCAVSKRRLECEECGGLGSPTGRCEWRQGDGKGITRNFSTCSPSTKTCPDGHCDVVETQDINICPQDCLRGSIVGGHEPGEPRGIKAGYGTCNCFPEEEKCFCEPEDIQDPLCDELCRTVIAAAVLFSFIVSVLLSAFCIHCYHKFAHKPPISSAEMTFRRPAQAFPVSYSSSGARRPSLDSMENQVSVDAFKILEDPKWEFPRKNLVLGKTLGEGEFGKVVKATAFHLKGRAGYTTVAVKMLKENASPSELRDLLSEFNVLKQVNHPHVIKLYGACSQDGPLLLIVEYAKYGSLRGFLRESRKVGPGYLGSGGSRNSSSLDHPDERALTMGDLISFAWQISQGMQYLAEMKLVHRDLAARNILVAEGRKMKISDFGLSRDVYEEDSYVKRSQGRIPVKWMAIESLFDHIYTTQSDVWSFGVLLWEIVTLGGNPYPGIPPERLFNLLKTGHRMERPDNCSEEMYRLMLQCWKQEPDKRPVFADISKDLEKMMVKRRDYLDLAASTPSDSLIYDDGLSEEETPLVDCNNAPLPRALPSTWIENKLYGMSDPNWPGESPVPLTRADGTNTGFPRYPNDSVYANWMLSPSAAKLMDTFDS
# [30] = target: Cytoplasmic tyrosine-protein kinase BMX (Homo sapiens, UniProt P51813); assay: Inhibition of full length human BMX expressed in bacterial system
# Sequence of Cytoplasmic tyrosine-protein kinase BMX (P51813 whole entry): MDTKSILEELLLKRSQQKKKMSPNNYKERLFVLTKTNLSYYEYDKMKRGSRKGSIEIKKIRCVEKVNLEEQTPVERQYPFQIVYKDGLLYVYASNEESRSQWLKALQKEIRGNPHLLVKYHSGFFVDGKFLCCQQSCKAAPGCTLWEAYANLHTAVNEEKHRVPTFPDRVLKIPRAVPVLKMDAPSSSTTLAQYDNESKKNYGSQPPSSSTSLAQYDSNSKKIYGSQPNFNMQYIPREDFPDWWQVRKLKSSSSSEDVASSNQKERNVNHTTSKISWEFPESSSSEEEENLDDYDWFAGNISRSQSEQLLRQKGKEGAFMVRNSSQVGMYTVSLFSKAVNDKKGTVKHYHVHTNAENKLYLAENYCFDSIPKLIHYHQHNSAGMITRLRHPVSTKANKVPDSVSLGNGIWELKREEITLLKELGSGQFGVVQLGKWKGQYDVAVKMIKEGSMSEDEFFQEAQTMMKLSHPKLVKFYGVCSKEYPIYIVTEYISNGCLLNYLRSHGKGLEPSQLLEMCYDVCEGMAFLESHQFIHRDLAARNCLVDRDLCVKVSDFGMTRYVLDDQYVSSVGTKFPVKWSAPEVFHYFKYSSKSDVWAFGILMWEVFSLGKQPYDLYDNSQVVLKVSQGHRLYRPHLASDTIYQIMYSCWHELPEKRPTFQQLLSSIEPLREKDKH
# [31] = Half life in cynomolgus monkey plasma at 2 mg/kg, iv through bolus administration after 0.167 to 48 hrs by LC/MS/MS analysis; assay type: ADME, organism-based, Macaca fascicularis
# [32] = Passive permeability from apical to basolateral side in human Caco2 cells; assay type: ADME, cell-based; settings: Caco-2, read-out: permeability
# [33] = Aqueous solubility of the compound; assay type: physicochemical; settings: aqueous medium
# [34] = Tmax in cynomolgus monkey plasma at 2 mg/kg, administered through oral gavage after 0.25 to 48 hrs by LC/MS/MS analysis; assay type: ADME, organism-based, Macaca fascicularis
# [35] = Volume of distribution in steady state in Beagle dog at 2 mg/kg, iv through bolus administration after 0.167 to 48 hrs by LC/MS/MS analysis; assay type: ADME, organism-based, Canis lupus familiaris; settings: in vivo, read-out: Vdss
# [36] = Oral bioavailability in Beagle dog at 2 mg/kg after 0.25 to 48 hrs by LC/MS/MS analysis; assay type: ADME, organism-based, Canis lupus familiaris; settings: in vivo
# [37] = target: Tyrosine-protein kinase Lck (Homo sapiens, UniProt P06239); assay: Inhibition of partial length human LCK expressed in bacterial system
# Sequence of Tyrosine-protein kinase Lck (P06239 whole entry): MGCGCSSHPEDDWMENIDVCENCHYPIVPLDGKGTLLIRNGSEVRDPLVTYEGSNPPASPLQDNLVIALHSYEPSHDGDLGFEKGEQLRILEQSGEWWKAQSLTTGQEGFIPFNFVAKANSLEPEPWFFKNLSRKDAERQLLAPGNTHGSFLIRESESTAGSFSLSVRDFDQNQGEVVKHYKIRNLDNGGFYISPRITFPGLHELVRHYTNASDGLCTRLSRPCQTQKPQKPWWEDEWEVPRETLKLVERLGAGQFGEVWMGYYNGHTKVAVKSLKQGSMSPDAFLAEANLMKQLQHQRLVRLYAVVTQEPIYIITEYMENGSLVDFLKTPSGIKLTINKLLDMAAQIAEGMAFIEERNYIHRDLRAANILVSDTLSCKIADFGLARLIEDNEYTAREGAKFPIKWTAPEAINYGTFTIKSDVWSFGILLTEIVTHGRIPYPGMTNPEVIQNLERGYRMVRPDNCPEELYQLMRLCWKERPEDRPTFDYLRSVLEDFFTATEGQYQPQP
# [38] = system: Mus musculus; assay: Antiarthritic activity in Balb/C mouse model of anti-collagen antibody-induced arthritis assessed as reduction in paw clinical scores at dosed orally daily for 3 days followed by LPS challenge; assay type: functional, organism-based
# [39] = system: Mus musculus; assay: Time required for plasma concentration to reach above in vitro BCR-stimulated CD69 expression IC50 in Balb/C mouse KLH antibody response model at 5 to 45 mg/kg, po qd for 14 days; assay type: ADME, organism-based; settings: in vivo, 336 h
# [40] = Protein binding in mouse serum; assay type: ADME, cell-free; settings: read-out: PB
# [41] = target: Proto-oncogene tyrosine-protein kinase Src (Homo sapiens, UniProt P12931); assay: Inhibition of partial length human SRC expressed in bacterial system
# Sequence of Proto-oncogene tyrosine-protein kinase Src (P12931 2-536 limits assumed): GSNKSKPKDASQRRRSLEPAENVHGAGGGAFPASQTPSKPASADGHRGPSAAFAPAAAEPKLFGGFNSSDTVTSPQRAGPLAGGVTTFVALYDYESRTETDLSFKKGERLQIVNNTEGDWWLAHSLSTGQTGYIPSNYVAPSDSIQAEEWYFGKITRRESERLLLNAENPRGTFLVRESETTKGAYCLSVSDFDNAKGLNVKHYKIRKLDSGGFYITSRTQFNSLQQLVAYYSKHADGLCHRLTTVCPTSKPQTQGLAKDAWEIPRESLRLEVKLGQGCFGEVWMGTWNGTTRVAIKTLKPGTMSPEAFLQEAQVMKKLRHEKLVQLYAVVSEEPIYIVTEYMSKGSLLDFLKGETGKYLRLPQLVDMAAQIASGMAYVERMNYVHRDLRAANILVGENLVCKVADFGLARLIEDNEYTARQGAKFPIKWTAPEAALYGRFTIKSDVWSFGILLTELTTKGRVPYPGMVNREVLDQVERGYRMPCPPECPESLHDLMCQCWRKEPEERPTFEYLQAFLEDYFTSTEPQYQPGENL
# [42] = system: Mus musculus; assay: Antiarthritic activity in DBA/1 mouse model of collagen-induced arthritis inflammation assessed reduction in disease severity at 20 to 30 mg/kg, po dosing daily starting on day of primary immunization; assay type: functional; design: scale not given: the % may be the effect or the level left
# [43] = Volume of distribution in steady state in cynomolgus monkey at 2 mg/kg, iv through bolus administration after 0.167 to 48 hrs by LC/MS/MS analysis; assay type: ADME, organism-based, Macaca fascicularis; settings: in vivo, read-out: Vdss
smiles,measurement,setting,value
Cc1c(-c2ccc(C(N)=O)c3[nH]c4cc(C(C)(C)O)ccc4c23)cccc1-n1cnc2ccccc2c1=O,Cmax,[1],4800 nM
same,Activity,[2],40%
same,Activity,[3],Active
same,Activity,[4],Dose-dependent effect
same,Activity,[5],Non-Toxic
same,pIC50,[6],6.80
same,Papp B→A,[7],12.2 ×10⁻⁶ cm/s
same,Time,[8],12 h
same,pIC50,[9],< 4.40
same,clearance,[10],6.4 mL/min/kg
same,AUC(0-t) at 24 h,[11],80 µM·h
same,half-life,[12],10.4 h
same,Activity,[13],Active
same,pIC50,[14],7.70
same,Tmax,[15],1.6 h
same,Papp,[16],102 ×10⁻⁶ cm/s
same,Cmax,[17],1200 nM
same,Cmax,[18],2000 nM
same,bioavailability,[19],94%
same,bioavailability,[20],84%
same,AUC,[21],32 µM·h
same,Activity,[22],Dose-dependent effect
same,clearance,[23],2.1 mL/min/kg
same,Vd,[24],1.7 L/kg
same,solubility,[25],6 µg/mL
same,clearance,[26],4.9 mL/min/kg
same,pIC50,[27],7.89
same,Activity,[28],Dose-dependent effect
same,pIC50,[29],6.96
same,pIC50,[30],7.62
same,half-life,[31],10.6 h
same,Papp A→B,[32],< 1.5 ×10⁻⁶ cm/s
same,solubility,[33],< 1 µg/mL
same,Tmax,[34],2.7 h
same,Vd,[35],3.2 L/kg
same,bioavailability,[36],100%
same,pIC50,[37],6.82
same,Activity,[38],Dose-dependent effect
same,Time,[39],5 h
same,fraction unbound,[40],0.01
same,pIC50,[41],5.50
same,Activity,[42],85 - 90%
same,Vd,[43],1.6 L/kg
